An excerpt weighted towards active compounds, which were near 3.5% of everything screened.
MrgX1 allo act = allosterically activates human MrgX1 receptor signaling; Q96LB2; MrgX1-HEK293, Fluo-4 calcium flux, FDSS; hits give high values; B-score at 10 µM; 310,000 compounds, 0.63% hits; AID 588675;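 active = plate-corrected calcium response at least 3 library SD above typical, normal starting fluorescence, not activating the receptor alone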;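 note: compound read alongside a low EC10 to EC30 dose of BAM8-22 agonist; peak minus trough fluorescence over baseline measured at the second addition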
Target sequence (Q96LB2 whole entry, looked up): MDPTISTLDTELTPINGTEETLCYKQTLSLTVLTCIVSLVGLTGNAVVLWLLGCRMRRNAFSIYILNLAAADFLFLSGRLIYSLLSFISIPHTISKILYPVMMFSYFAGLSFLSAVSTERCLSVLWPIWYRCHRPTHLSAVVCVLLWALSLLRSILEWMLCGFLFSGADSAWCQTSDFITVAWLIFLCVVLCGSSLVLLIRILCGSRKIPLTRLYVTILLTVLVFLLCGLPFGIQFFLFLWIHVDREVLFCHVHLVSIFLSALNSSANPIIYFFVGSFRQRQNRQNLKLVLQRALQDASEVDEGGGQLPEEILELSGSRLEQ
RGS4 inh = inhibitors of human RGS4; P49798; HEK293 M3R/RGS4 inducible, Fluo-4 calcium flux; hits give high values; triggered by carbachol at its EC20; B-score at 10 µM; 310,000 compounds, 0.45% hits;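 active = B-score, a plate-corrected calcium signal, over three deviations above library mean, with baseline fluorescence within five deviations of library mean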;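 note: RGS4 expression induced by doxycycline in cells with stable M3 receptor; B-score is computed from the integrated fluorescence ratio over baseline after carbachol; higher B-score means a larger calcium signal and so more RGS4 inhibition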
MrgX1 agonist = activates human MrgX1 receptor signaling; Q96LB2; MrgX1-HEK293 cells, Fluo-4 calcium fluorescence, agonist mode; hits give high values; B-score at 10 µM; 310,000 compounds, 0.44% hits;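 active = calcium response B-score plate-corrected fluorescence ratio at least 3 library SD, with starting fluorescence B-score inside 5 SD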
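Material: HEK293 cells stably expressing human MrgX1 receptor | Quantity: 15,000 cells per well | Times: Cells plated overnight, dye loaded 0.5 h 37 °C, 0.5 h room temperature | Measured by: Kinetic Fluo-4 NW fluorescence of intracellular calcium | Control set: Positive and negative controls per plate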
MrgX1 antagonist = antagonists of human MrgX1 receptor; MRGX1-HEK293 calcium flux, Fluo-4, BAM8-22 antagonism; hits give low values; Q96LB2; B-score at 10 µM; 310,000 compounds, 1.3% hits;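 active = calcium-response B-score plate-corrected more than 3 library SD below zero, starting fluorescence within 5 deviations, no agonist response on first addition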;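 note: peak minus trough fluorescence over baseline after final BAM8-22 challenge near maximal dose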
RGS4 pot = potentiators or activators of RGS4; HEK293 M3R/inducible RGS4, carbachol calcium flux Fluo4; hits give low values; B-score at 10 µM; 310,000 compounds, 0.92% hits; AID 463111;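 active = B-score of the integrated calcium signal more than 4 SD below the library mean, with starting fluorescence not abnormally high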;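 note: negative B-score means reduced calcium response which marks RGS4 activation or potentiation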
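System – HEK293 FlpIn-TREx cells, stable M3R, doxycycline-inducible RGS4 · Reagent – ECmax carbachol challenge · Times – compound preincubation 20 min at room temperature before agonist · Technique – Fluo4 fluorescence kinetic imaging of calcium · Measure – B score of integrated Fluo4 ratio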
* = called active by the depositor; i = inactive; nt = no result shown.

SMILES	MrgX1 allo act	RGS4 inh	MrgX1 agonist	MrgX1 antagonist	RGS4 pot
CC(C)c1ccc(/C=C/C(=O)NC(=S)Nc2ccc(CN3CCOCC3)cc2)cc1	i	i	i	i	-8.8*
C/C(CC(=O)Nc1cccnc1)=N\NC(=O)C(C)Oc1ccc(Cl)cc1Cl (configuration not stated)	i	i	i	i	i
C=CC[n+]1c(-c2ccc(OCC)cc2)csc1NNC(=O)Nc1ccccc1	i	i	i	-6.2*	i
Nc1c(C(=O)Nc2ccccc2F)sc2nc(-c3cccnc3)ccc12	i	i	i	i	i
Cc1ccc(O)c(NC(=O)c2noc3c2CCc2ccccc2-3)c1	i	i	i	i	i
COc1ccc(-c2nn(-c3ccccc3)cc2/C=N/N=C(N)N)cc1OC	i	i	44*	i	i
O=C(O)c1cc(-c2ccc(/C=c3\sc4nc5ccc(Br)cc5n4c3=O)o2)ccc1Cl	i	i	42*	i	i
CCC(=O)O[C@]1(C(=O)SCF)[C@H](C)C[C@H]2[C@@H]3C[C@H](F)C4=CC(=O)C=C[C@]4(C)[C@@]3(F)[C@@H](O)C[C@@]21C	i	i	i	-6.2*	i
C(=C1/CCCC2=C1Nc1ncnn1C2c1ccccc1)/c1ccccc1 (configuration not stated)	7.3*	i	i	-5*	i
Cn1ccsc1=NC(=O)c1ccc(S(=O)(=O)C(F)F)cc1	i	i	i	i	i
Nc1ncnc2c1ncn2[C@@H]1O[C@H](CO)[C@@H](O)[C@@H]1O	i	i	i	i	i
CC(=O)Nc1ccc(S(=O)(=O)NCc2ccc(C(=O)NCCN3CCCCCC3)cc2)cc1	i	i	i	-9.4*	i
COCCn1c(N)c(N(Cc2ccccc2)C(=O)c2cc3ccccc3o2)c(=O)[nH]c1=O	i	i	i	i	i
Nc1nc(Nc2ccccc2)nc(C(F)(F)F)n1	i	i	i	i	i
Cn1c(=O)nc2n(Cc3ccccc3)c3cccc(Cl)c3cc-2c1=O	i	i	i	i	-9.4*
COc1ccc(C2=CC(=O)CC(c3ccc(F)cc3)C2)cn1 (configuration not stated)	10*	i	i	i	i
O=C(O)c1ccc(N=C2NC(=O)C(CO)(CO)S2)cc1	i	i	i	i	i
COc1ccc2nc(N)sc2c1	i	i	i	i	i
O=C(NCc1ccccc1Cl)c1cnc2n(c1=O)CCS2	i	i	i	-4.7*	i
COCCNCCCCOc1ccccc1-c1ccccc1	i	i	i	-5.2*	i
OC(CNCCC1C=Nc2ccccc21)Cn1c2ccc(Cl)cc2c2cc(Cl)ccc21 (configuration not stated)	i	7.4*	i	i	i
O=C1C(Cl)=C(NCCCO)C(=O)c2ccccc21	i	i	i	i	i
Cc1ccc(C(=O)NC(=S)NNC(=O)c2ccc([N+](=O)[O-])cc2)cc1	i	i	40*	i	i
O=C(Nc1cccc(-c2csc(-c3ccccc3)n2)c1)c1cccs1	i	i	i	i	-7.1*
O=C1CSC(=Nc2ccccc2[N+](=O)[O-])N1	i	i	i	-4.6*	i
O=[N+]([O-])c1ccccc1N/N=C/c1c[nH]c2ccccc12	i	i	i	i	i
O=C1Nc2ccccc2C1(O)C/C(=N/O)c1ccccc1 (configuration not stated)	i	i	i	-7.5*	i
COc1cc2c(cc1OC)C(c1cccs1)N(C(=S)NC(C)C)CC2 (configuration not stated)	i	i	i	i	i
COc1cc(CN2CCNC(=O)C2CC(=O)NCCCC2CCCC2)cc(OC)c1 (configuration not stated)	i	i	i	i	i
Cc1cc(NC(=O)c2cc(-c3ccccc3Cl)nc3ccccc23)no1	i	i	i	i	i
